Shown are actives, neighbours in structure and some others; about 2.5% of the full set was active somewhere.
PRMT1 inh = inhibitors of human PRMT1. Q99873. recombinant PRMT1, activity-based probe fluorescence polarization. inhibition, % at 2.79 µM. 370,000 compounds, 1.3% hits;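 active = inhibition above about 21% made by adding two undisclosed values, limit read from the data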
E coli Lon inh = E. coli protease La inhibition; P0A9M0; purified E. coli Lon protease, fluorescence polarization; inhibition, % at 7.94 µM; 360,000 compounds, 0.42% hits; in the data active = inhibition above about 13%, passing the limit was not always enough;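 note: 0% = enzyme with probe and DMSO and 100% = no enzyme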
GSTO1 counter = counter-screen for RBBP9 inhibitors: inhibitors of human GSTO1; recombinant GSTO1, activity-based probe fluorescence polarization; 300,000 compounds, 1.1% hits; inhibition, % at 5.96 µM; AID 1974;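 active = inhibition above the campaign mean inhibition plus 3 SD, cut at about 35% in these data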;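 note: 0% = GSTO1-1 with DMSO and 100% = wells lacking GSTO1-1 enzyme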
PAD4 inh = inhibitors of human PAD4. Q9UM07. recombinant PAD4, RCA probe fluorescence polarization. inhibition, % at 6.36 µM. 330,000 compounds, 0.41% hits;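 active = percent inhibition above a cutoff equal to the mean of all tested compounds plus 3 SD, cut at about 15% in these data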;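 note: 0% = PAD4 with RCA probe and DMSO and 100% = probe without PAD4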
Target sequence (Q9UM07 whole entry, looked up): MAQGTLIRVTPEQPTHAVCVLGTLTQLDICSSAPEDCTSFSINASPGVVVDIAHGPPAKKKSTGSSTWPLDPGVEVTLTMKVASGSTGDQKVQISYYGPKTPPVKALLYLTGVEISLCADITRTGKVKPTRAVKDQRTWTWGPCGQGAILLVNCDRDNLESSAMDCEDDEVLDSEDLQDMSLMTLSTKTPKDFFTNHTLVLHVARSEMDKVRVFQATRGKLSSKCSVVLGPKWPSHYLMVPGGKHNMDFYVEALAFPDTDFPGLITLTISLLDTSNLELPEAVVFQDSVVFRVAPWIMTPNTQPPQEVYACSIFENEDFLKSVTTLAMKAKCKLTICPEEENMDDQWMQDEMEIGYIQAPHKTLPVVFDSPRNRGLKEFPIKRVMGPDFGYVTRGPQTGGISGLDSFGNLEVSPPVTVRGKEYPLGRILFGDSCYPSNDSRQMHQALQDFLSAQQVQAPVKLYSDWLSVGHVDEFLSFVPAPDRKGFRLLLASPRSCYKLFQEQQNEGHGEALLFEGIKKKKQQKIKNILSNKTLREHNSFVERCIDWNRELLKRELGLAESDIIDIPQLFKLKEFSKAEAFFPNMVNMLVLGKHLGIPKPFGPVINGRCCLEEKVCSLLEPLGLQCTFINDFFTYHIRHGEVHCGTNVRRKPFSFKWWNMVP
TDP2 absorb = blocks human TDP2 phosphodiesterase activity | O95551 | recombinant TDP2, T5PNP hydrolysis, p-nitrophenol absorbance 415 nm | inhibition, % at 12.8 µM | 370,000 compounds, 0.34% hits;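 active = inhibition above the mean of all tested compounds plus 3 SD, set per campaign, cut at about 25% in these data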;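 note: 0% = DMSO with enzyme and 100% = buffer with substrate but no TDP2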
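System – recombinant human TDP2 · Quantity – TDP2 enzyme at 120 nM final · Doses – single concentration, 12.8 µM nominal, with 1% DMSO · Incubation – 2 h at 37 °C · Measured by – epi absorbance of p-nitrophenol freed from T5PNP by hydrolysis · Read-out – % inhibition relative to enzyme-containing and enzyme-free wells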
TDP2 confirm = confirmation of human TDP2 inhibitors; shares compounds with TDP2 absorb; recombinant human TDP2, absorbance read-out; inhibition, % at 12.8 µM; 1,100 compounds, 22% hits; AID 743263; in the data active = inhibition above about 25%;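 note: 0% = vehicle with enzyme and 100% = no enzyme buffer only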
Numbers without * were called inactive; nt = not tested or not shown.

SMILES	PRMT1 inh	E coli Lon inh	GSTO1 counter	PAD4 inh	TDP2 absorb	TDP2 confirm
CCCCN(C(=O)c1cc2ccccc2o1)c1c(N)n(CC(C)C)c(=O)[nH]c1=O	1	17	2	-3	7	nt
COc1ccc(CC(=O)N/N=C(/C)CC(=O)N(C)c2ccccc2)cc1	2	-4	-4	2	25*	5
CCN1CCN(CC(=O)Nc2cc3c(cc2C(C)=O)OCO3)CC1	4	-12	-5	-1	26*	12
CC(C)c1ccc(NC(=O)/C(C#N)=C/c2ccncc2)cc1	0	8	-1	3	24*	5
N#Cc1ccccc1S(=O)(=O)N1CCN(CC(O)COc2ccccc2F)CC1 (centres undefined)	5	-5	-4	1	28*	8
COCCn1c(N)c(C#N)c2nc3ccccc3nc21	3	0	27	-6	30*	15
C[C@H]1CNC(=O)c2c(C(=O)Nc3ccc(CNC(=O)OC(C)(C)C)cc3)ncn21	0	-10	nt	nt	6	nt
CC1=NN(c2ccccc2)C(=O)C1C(=O)C(=O)Nc1ccc(F)cc1 (centres undefined)	4	-4	9	9	32*	7
NC(=S)N=Nc1c(O)cc(O)c2[nH]c(=O)ccc12	70*	11	nt	nt	52*	44*
COC(=O)[C@]12C[C@H](CC(=O)NCCCCc3ccccc3)C(=O)N(CCc3ccc(OC)c(OC)c3)C1=C[C@H](COCc1ccccc1)O[C@@H]2C	0	nt	nt	nt	5	nt
CN(CCCOC(=O)c1cc2ccccc2o1)C1CN(Cc2cn(Cc3ccccc3C(F)(F)F)nn2)S(=O)(=O)C1 (centres undefined)	0	nt	nt	nt	-1	nt
COC(=O)c1cccc(C(=O)N2CCCC(C(=O)c3cccc(OC(C)C)c3)C2)c1 (centres undefined)	-2	-2	4	-5	28*	7
CCN1CCN(CCOCCOc2ccccc2)CC1	-1	1	-4	-2	28*	11
COC(=O)c1cccc(-n2nnnc2SCC(=O)Nc2nc3c(s2)CCCC3)c1	0	-4	-1	-2	48*	-2
CCCn1c(N)c(N(CCOC)C(=O)c2cc(Cl)nc3ccccc23)c(=O)[nH]c1=O	0	-1	3	3	13	nt
Cc1cccc(CN2CCN(C(C)C(=O)NC(C)c3ccccc3)CC2)c1 (centres undefined)	8	0	-9	-2	3	nt
CCc1cc(SC#N)cc(C)c1N	3	2	0	3	32*	5
O=S(=O)(CC1NCc2cc(F)ccc21)NCc1ccc(F)cc1 (centres undefined)	-3	nt	nt	nt	-4	nt
COc1ccc(C(=O)N/N=C/c2sc3ccccc3c2O)cc1	nt	-392	24	4	nt	nt
O=S(=O)(Nc1c(O)ccc2ccccc12)c1ccc(F)cc1	14	12	33	-16	25*	-3
COc1ccc(CN2CN3CCc4ccccc4C3CS2(=O)=O)cc1 (centres undefined)	1	nt	nt	nt	-5	nt
CCCN(C(=O)COC(=O)c1nc2nc(C)cc(C)n2n1)C1CCS(=O)(=O)C1 (centres undefined)	-1	-4	nt	0	4	nt
COc1cc(/C=N/NC(=O)Cc2nnc(NC(=O)c3ccccc3)s2)ccc1O	5	-2	4	0	29*	3
O=C(CSc1nncn1-c1ccccn1)Nc1cccc(Cl)c1	5	-6	-1	-5	1	nt
CCN(CC)c1cc(Cl)c2nonc2c1N	1	0	4	-3	33*	9
SMILES	PRMT1 inh	E coli Lon inh	GSTO1 counter	PAD4 inh	TDP2 absorb	TDP2 confirm
CCOC(=O)c1cc2c(ccn2C)n1Cc1ccccc1C	17	-4	2	-3	26*	-15
O=C(O)c1cccnc1SC1CC(=O)N(CCc2ccccc2)C1=O (centres undefined)	-1	-4	0	2	-2	nt
C/C(C=NNC(=O)CSc1nnc(-c2ccccc2)n1-c1ccc(C)cc1)=C\c1ccco1	-2	nt	nt	nt	-1	nt
CC1=C(C(=O)OCC(C)C)C2(O)C(=O)c3ccccc3C2(O)N1 (centres undefined)	1	-13	68*	-6	47*	20
Cc1nc2cc(NC(=O)N(C)c3ccc4ccccc4c3)ccc2o1	21	14	7	-10	44*	-5
Nc1ccc(NC(=S)Nc2ccccc2)cc1	1	0	nt	nt	32*	1
CC(=O)c1ccc(OCc2cc(C(=O)NC(C)Cc3ccccn3)no2)cc1 (centres undefined)	0	2	-4	-3	30*	5
Cc1cc([N+](=O)[O-])cc2c1NC(c1ccccn1)C1CC=CC21 (centres undefined)	2	-19	23	-2	7	nt
O=C1C=C(Nc2cccnc2)c2ccccc2C1=O	1	-13	nt	nt	72*	59*
COc1ccc(OC)c(CCNC(=O)CN2C(=O)CCSc3ccccc32)c1	4	3	2	4	26*	2
Cc1ccc(-c2cc(-c3ccc(F)cc3)nc(N)c2C#N)o1	13	-20	-6	-1	-8	nt
Cc1ccc(OCCC(=O)OCC(=O)c2c(N)n(CC(C)C)c(=O)n(C)c2=O)cc1	2	7	nt	-4	5	nt
O=C(CC1CCCCC1)NC1CCCC1	-1	6	0	-1	-2	nt
CCCCCCCCN1CN2Cc3ccccc3C2CS1(=O)=O (centres undefined)	0	nt	nt	nt	5	nt
Cc1csc(N/N=C/c2ccc([N+](=O)[O-])cc2)n1	9	-7	-3	1	-5	nt
N#CC1=C(N)Oc2n[nH]c(-c3cccnc3)c2C1c1cc(F)ccc1F (centres undefined)	4	0	11	2	52*	-12
O=C(NCc1ccc(F)cc1)C1CC(=O)N(Cc2ccco2)C1 (centres undefined)	-5	-4	-5	-2	25*	-6
O=C1C(=C(I)I)c2ccccc2-c2ccccc21	12	-9	nt	nt	98*	88*
CCC1C(=O)N=C(SCC(=O)Nc2ccccc2)NC1=O (centres undefined)	-1	-5	4	9	6	nt
C[n+]1c(-c2ccccc2)cc2c(=Cc3ccc([N+](=O)[O-])cc3)c3ccccc3n21	3	2	nt	nt	37*	46*
CCOC(=O)c1ccc(CNC(=O)CSc2nnc(-c3ccncc3)o2)cc1	4	-4	3	-1	1	nt
O=C1[C@@H](CCc2ccccc2)[C@@H]2c3ccccc3C=NN2[C@@H]2c3ccccc3C=NN12	-5	nt	nt	nt	4	nt
Cc1ccccc1CS(=O)(=O)c1ncc(Cl)c(C(=O)Nc2ccc(F)cc2)n1	17	5	-21	1	1	nt
Cc1ccc(OCCOc2cccc3ccc(C)nc23)c([N+](=O)[O-])c1	-2	5	-5	-6	25*	10
COc1ccc(N2C(=O)CC(Nc3ccc(N4CCOCC4)cc3)C2=O)c(OC)c1 (centres undefined)	14	0	17	10	25*	7
CC(=O)Nc1ccc(CN2CCCN(C)CC2)cc1	-3	-1	1	-3	27*	-2

Assay outcomes (PubChem)
